Consider one compound from ChEMBL document CHEMBL4387752, “Identification of substituted benzothiazole sulfones as potent and selective inhibitors of endothelial lipase” (Bioorg Med Chem Lett, 2019).

Series [1] addresses T1, Hepatic triacylglycerol lipase (Homo sapiens, UniProt P11150).
T1 sequence (P11150 whole entry): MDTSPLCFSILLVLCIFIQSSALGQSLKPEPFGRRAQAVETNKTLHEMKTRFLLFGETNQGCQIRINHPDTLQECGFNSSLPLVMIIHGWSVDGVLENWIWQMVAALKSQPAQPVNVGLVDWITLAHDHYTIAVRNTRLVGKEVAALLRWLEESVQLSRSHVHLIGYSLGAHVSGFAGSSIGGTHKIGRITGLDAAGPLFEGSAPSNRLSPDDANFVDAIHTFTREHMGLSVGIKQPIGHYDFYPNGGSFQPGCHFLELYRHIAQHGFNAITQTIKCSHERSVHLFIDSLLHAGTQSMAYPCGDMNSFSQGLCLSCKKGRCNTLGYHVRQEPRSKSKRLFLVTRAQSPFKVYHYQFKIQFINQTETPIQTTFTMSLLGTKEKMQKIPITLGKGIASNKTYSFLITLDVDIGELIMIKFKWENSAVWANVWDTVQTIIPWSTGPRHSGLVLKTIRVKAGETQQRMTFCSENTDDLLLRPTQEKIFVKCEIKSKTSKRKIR
Description: Inhibition of human hepatic lipase expressed in African green monkey COS7 cells using PED-A1 as substrate incubated for 20 mins and measured every 20 secs for 10 mins by FRET assay. The series is classed as cell-based. A digest of the protocol:
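IC50s were calculated from mean inhibition values of duplicate determinations.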

The target in series [2] is T2, Endothelial lipase (Mus musculus, UniProt Q9WVG5).
T2 sequence (Q9WVG5 whole entry): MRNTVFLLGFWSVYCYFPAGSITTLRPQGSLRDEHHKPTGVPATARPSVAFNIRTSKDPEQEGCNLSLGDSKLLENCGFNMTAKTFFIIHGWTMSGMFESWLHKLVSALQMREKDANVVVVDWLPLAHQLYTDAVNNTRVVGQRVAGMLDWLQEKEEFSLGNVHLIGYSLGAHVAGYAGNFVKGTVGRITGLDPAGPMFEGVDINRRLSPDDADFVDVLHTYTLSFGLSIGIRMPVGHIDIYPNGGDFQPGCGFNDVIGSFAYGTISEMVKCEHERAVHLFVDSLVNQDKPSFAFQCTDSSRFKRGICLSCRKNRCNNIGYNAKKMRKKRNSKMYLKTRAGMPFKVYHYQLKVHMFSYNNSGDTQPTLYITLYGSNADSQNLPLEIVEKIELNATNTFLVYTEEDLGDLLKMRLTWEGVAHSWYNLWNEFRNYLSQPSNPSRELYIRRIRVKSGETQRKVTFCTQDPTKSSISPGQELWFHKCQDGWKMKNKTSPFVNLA
Description: Inhibition of mouse endothelial lipase expressed in HEK293F cells using D31-POPC-HDL as substrate incubated for 2 hrs in presence of mouse plasma by LC/MS analysis. A digest of the protocol:
(§1)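 IC50 values were derived from the means of duplicate inhibition measurements.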

Series [3] can be described thus: Total AUC in Balb/c mouse at 10 mg/kg, po measured after 24 hrs. The series is classed as ADME, organism-based. Particulars: in vivo. Details: dose 10 mg/kg, time AUCmax, route oral. A digest of the protocol: (§2)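 Oral PK in fasted male balb/c mice. Dosing vehicle was ethanol/PEG 400/water (10:60:30).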
Series [4] in a line: Permeability of compound at pH 5.5 by PAMPA. It counts as ADME. The conditions noted are these: read-out: permeability. A digest of the protocol: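 Permeability was measured by parallel artificial membrane permeability assay (PAMPA) at pH 5.5 and pH 7.4. Values are reported in nm/s.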
For a further series, the species on record is Homo sapiens. Kind of series: Selectivity index, ratio of IC50 for inhibition of human hepatic lipase expressed in African green monkey COS7 cells to IC50 for inhibition of human endothelial lipase derived from human HT1080 cell conditioned media. The series is classed as cell-based.
Series [5] addresses T3, Endothelial lipase (Homo sapiens, UniProt Q9Y5X9).
T3 sequence (Q9Y5X9 whole entry): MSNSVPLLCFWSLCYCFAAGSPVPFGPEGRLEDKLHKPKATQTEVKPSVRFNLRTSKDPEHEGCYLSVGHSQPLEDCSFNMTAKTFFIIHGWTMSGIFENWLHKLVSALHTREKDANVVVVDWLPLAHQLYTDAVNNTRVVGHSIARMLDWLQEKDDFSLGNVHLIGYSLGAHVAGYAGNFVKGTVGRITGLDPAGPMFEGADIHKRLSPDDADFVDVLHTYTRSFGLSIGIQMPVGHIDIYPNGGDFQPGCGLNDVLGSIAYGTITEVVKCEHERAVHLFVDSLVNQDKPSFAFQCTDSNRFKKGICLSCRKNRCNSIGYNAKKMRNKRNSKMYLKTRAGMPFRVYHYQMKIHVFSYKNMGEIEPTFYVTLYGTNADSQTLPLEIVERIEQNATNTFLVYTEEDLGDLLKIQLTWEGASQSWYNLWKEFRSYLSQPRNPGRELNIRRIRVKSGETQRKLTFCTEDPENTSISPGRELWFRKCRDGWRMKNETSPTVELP
Description: Inhibition of human endothelial lipase using D31-POPC-HDL as substrate incubated for 2 hrs in presence of human serum by LC/MS analysis. A digest of the protocol:
as §1

Series [6] has as its target T2, Endothelial lipase. Description: Inhibition of endothelial lipase in hepatic lipase knock-out mouse plasma using D31-POPC-HDL as substrate incubated for 2 hrs by LC/MS analysis. It counts as cell-free. A digest of the protocol:
as §1

Series [7] is described as follows: Plasma concentration in Balb/c mouse at 20 mg/kg, po measured after 7 hrs. The series is classed as ADME, organism-based. A digest of the protocol:
as §2

Series [8] in a line: Tmax in Balb/c mouse at 20 mg/kg, po. It counts as ADME, organism-based. Particulars: in vivo. A digest of the protocol:
as §2

A short description of series [9]: Half life in Balb/c mouse at 20 mg/kg, po. It counts as ADME, organism-based. The conditions noted are these: in vivo. A digest of the protocol:
as §2

Series [10] is described as follows: Cmax in Balb/c mouse at 30 mg/kg, po. The series is classed as ADME, organism-based. Details: dose 30 mg/kg, route oral. Particulars: in vivo. A digest of the protocol:
as §2

Series [11] can be described thus: Plasma concentration in Balb/c mouse at 30 mg/kg, po measured after 7 hrs. It counts as ADME, organism-based. A digest of the protocol:
as §2

Series [12] can be described thus: Tmax in Balb/c mouse at 30 mg/kg, po. Particulars: in vivo. The series is classed as ADME, organism-based. A digest of the protocol: as §2
Series [13] in a line: Half life in Balb/c mouse at 30 mg/kg, po. The series is classed as ADME, organism-based. The conditions noted are these: in vivo. A digest of the protocol:
as §2

Series [14] is described as follows: Half life in Balb/c mouse at 10 mg/kg, po. The series is classed as ADME, organism-based. Particulars: in vivo. A digest of the protocol:
as §2

Series [15] is described as follows: Ratio of Cmin in Balb/c mouse at 20 mg/kg, po bid to IC50 for inhibition of mouse endothelial lipase expressed in HEK293F cells using D31-POPC-HDL as substrate incubated for 2 hrs in presence of mouse plasma by LC/MS analysis. The conditions noted are these: in vivo. The series is classed as organism-based.
A short description of series [16]: Cmin in C57BL/6 mouse at 20 mg/kg, po bid measured after 24 hrs. The series is classed as ADME, organism-based. Particulars: in vivo, read-out: Cmin. A digest of the protocol: (§3)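 Satellite PK cohort of wild-type C57BL/6 mice given 20 mg/kg p.o. b.i.d. over 4 days. Plasma levels were taken at 8, 24 and 102 h.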
Series [17] is described as follows: Cmin in C57BL/6 mouse at 20 mg/kg, po bid measured after 102 hrs. It counts as ADME, organism-based. The conditions noted are these: in vivo, read-out: Cmin. A digest of the protocol:
as §3

Series [18] can be described thus: Ratio of Cmin in C57BL/6 mouse at 20 mg/kg, po bid measured after 8 hrs to IC50 for inhibition of mouse endothelial lipase expressed in HEK293F cells using D31-POPC-HDL as substrate incubated for 2 hrs in presence of mouse plasma by LC/MS analysis. The series is classed as organism-based. The conditions noted are these: in vivo.
Series [19] can be described thus: Ratio of Cmin in C57BL/6 mouse at 20 mg/kg, po bid measured after 102 hrs to IC50 for inhibition of mouse endothelial lipase expressed in HEK293F cells using D31-POPC-HDL as substrate incubated for 2 hrs in presence of mouse plasma by LC/MS analysis. The series is classed as organism-based. Particulars: in vivo.

In the case of `COCCS(=O)(=O)C(C(=O)NCC(=O)NC1CC1)c1nc2ccc(-c3ccc(F)nc3)cc2s1` (stereo not given), the IC50 in [1] turned out to be 0.23 µM; at Endothelial lipase [2], 0.12 µM; at Endothelial lipase [5], 0.083 µM; on Endothelial lipase [6], 0.31 µM. This compound also gave an exposure (AUC) at 24 h in series [3] of 111 µM·h. The Papp in series [4] turned out to be 94 nm/s. Further, the Ratio IC50 in the series listed under Homo sapiens came out at 84. The concentration at 7 h in [7] amounted to 7.4 µM; in [11], 2.42 µM. For the same compound, the Tmax in series [8] worked out at 0.5 h; in series [12] it was 0.25 h. Further, the figures for the half-life in series [9], in series [13] and in [14] were 2.3 h, 2.3 h and 2.2 h, respectively. For the same compound, in [10], the Cmax was 142 µM. The results for the Ratio in series [15], in series [18] and in [19] were 23, more than 15 and more than 15, respectively. In addition, in series [16], the concentration at 24 h was determined as 1.8 µM. Also, in series [17], the concentration at 102 h was 6.5 µM.
